The target in assay [1] is Glyceraldehyde-3-phosphate dehydrogenase (Homo sapiens) (UniProt P04406). Briefly: Inhibition of human GAPDH assessed as ratio of kinact to Ki by Kitz-Wilson double-reciprocal plot at pH 7.4.
For assay [2], the target named is Glyceraldehyde-3-phosphate dehydrogenase (Plasmodium falciparum) (UniProt Q8T6B1). Briefly: Inhibition of recombinant Plasmodium falciparum GAPDH expressed in Escherichia coli assessed as ratio of kinact to Ki by Kitz-Wilson double-reciprocal plot. In short, it runs like this: (§1)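 Pf GAPDH incubated with inhibitor, aliquots withdrawn over time for activity assay; control enzyme kept without inhibitor under the same conditions. Activity normalized to the inhibitor-free value. Time courses fitted to a sum of two exponential decays. kobs obtained by fitting residual activity versus incubation time to a mechanism-based inhibition equation (kinact, Ki). Duplicates.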

The target is the same in assay [3]. Kind of assay: Inhibition of unmodified recombinant Plasmodium falciparum GAPDH at 200 uM measured after overnight incubation by mass spectroscopy in presence of trypsin. In short, it runs like this: (§2)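 Pf GAPDH incubated overnight with inhibitor at 200 μM. MALDI-TOF on undigested protein (double-layer CHCA matrix) or on tryptic digests (thin-layer CHCA), with MS/MS. Cys alkylation checked by 1 h treatment of 20 μM enzyme with 10-fold excess iodoacetamide before analysis.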

For assay [4] the target is unchanged. Kind of assay: Inhibition of recombinant Plasmodium falciparum GAPDH expressed in Escherichia coli at 50 to 200 uM by time course assay. The conditions noted are these: TDE = time-dependent effect. In short, it runs like this:
as §1

Assay [5] shares this target. Kind of assay: Inhibition of undigested recombinant Plasmodium falciparum GAPDH at 200 uM measured after overnight incubation by mass spectroscopy. In short, it runs like this: as §2
The target is the same in assay [6]. Briefly: Inhibition of recombinant Plasmodium falciparum GAPDH expressed in Escherichia coli by time course assay. In short, it runs like this:
as §1

Assay [7] shares this target. Kind of assay: Irreversible inhibition of recombinant Plasmodium falciparum GAPDH expressed in Escherichia coli by time course assay. In short, it runs like this:
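Pf GAPDH was incubated with inhibitor at 50–300 μM, and enzyme activity was assayed over the incubation time. Activity was normalized to the same enzyme kept under identical conditions without inhibitor. Residual-activity time courses were fitted to a sum of two exponential decays. kobs was obtained by fitting the mechanism-based inhibition equation, giving kinact and Ki. Experiments were done in duplicate.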

Assay [8] shares this target. Briefly: Inhibition of recombinant Plasmodium falciparum GAPDH expressed in Escherichia coli by UV-vis spectroscopy. In short, it runs like this:
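Enzyme at 400 μM incubated with inhibitor. Absorption spectra recorded until reaction completion to follow loss of the Racker band.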

Assay [9] shares this target. Briefly: Inhibition of recombinant Plasmodium falciparum GAPDH expressed in Escherichia coli at 50 to 300 uM by time course assay. In short, it runs like this: as §1

Activity calls are given as the source filed them. The rule behind the calls is not given here.

Glyceraldehyde-3-phosphate dehydrogenase (Plasmodium falciparum), sequence (Q8T6B1 as listed by the source): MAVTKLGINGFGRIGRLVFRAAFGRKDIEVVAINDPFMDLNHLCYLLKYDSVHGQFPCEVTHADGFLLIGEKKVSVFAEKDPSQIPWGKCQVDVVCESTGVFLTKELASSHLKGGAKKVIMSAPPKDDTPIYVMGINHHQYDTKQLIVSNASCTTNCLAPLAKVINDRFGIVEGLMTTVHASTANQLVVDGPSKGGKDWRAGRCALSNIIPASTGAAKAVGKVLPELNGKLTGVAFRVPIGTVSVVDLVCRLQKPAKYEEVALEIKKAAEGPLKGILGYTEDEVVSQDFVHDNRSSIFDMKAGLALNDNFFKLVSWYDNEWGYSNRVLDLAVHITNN
Glyceraldehyde-3-phosphate dehydrogenase (Homo sapiens), sequence (P04406 2-335 limits assumed): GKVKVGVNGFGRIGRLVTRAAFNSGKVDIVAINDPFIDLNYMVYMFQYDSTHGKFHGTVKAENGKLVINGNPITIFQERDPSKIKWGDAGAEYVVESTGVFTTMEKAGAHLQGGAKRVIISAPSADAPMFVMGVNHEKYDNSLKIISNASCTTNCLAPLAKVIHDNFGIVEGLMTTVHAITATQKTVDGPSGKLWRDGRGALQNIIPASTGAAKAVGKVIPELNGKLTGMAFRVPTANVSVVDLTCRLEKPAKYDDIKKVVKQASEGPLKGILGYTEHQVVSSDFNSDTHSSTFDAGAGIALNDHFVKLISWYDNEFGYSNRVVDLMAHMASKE

In the case of `C=CC(N)=O`, the Ratio in [1] amounted to 0.053 M⁻¹ s⁻¹.

As to `C=CC=O`, the Ratio in assay [1] turned out to be 297 M⁻¹ s⁻¹.

For `COC(=O)[C@@H](N)[C@@H]1CC(Br)=NO1`, in assay [2], the Ratio was 10.7 M⁻¹ s⁻¹. Further, the inhibition result in assay [3] and in assay [5] was “Active” throughout. Besides, the results for the inhibition entry in assay [4] and in [6] were “tde” and “Dose-dependent effect”, respectively.

For `N[C@H](C(=O)O)[C@@H]1CC(Br)=NO1`, the Ratio in [2] was determined as 0.7 M⁻¹ s⁻¹. The inhibition entry in assay [4] was “tde”; in assay [6], “Dose-dependent effect”. Besides, the inhibition entry in [7] was “Active”.

For `N[C@H](C(=O)O)[C@@H]1CC(Cl)=NO1`, the inhibition result was “tde” in assay [4] and “Dose-dependent effect” in [6]. For the same compound, in assay [7], the inhibition entry is “Active”.

Turning to `N[C@H](C(=O)OCc1ccccc1)[C@@H]1CC(Br)=NO1`, in assay [2], the Ratio was determined as 6.6 M⁻¹ s⁻¹. The inhibition entry in assay [4] was “tde”; in assay [6] it was “Dose-dependent effect”. Also, the inhibition result in assay [5] is “Active”.

Turning to `O=C(N[C@H](C(=O)O)[C@@H]1CC(Br)=NO1)OCc1ccccc1`, in [2], the Ratio stood at 2.6 M⁻¹ s⁻¹. In assay [3], the inhibition result is “Active”. Moreover, the inhibition entry in assay [4] is “tde”; in assay [6] it was “Dose-dependent effect”.

Take `BrC1=NOC(c2ccccc2)C1` (racemic): the Ratio in [2] is 10.3 M⁻¹ s⁻¹. Besides, the results for the inhibition result in assay [4] and in assay [6] were “tde” and “Dose-dependent effect”, respectively. The inhibition result in [7] and in [8] was “Active” throughout.

With `BrC1=NOC(c2ccncc2)C1` (racemic), in assay [2], the Ratio was 0.47 M⁻¹ s⁻¹. Besides, the inhibition entry in [4] is “tde”; in assay [6] it was “Dose-dependent effect”.

As for `CC(C)(C)OC(=O)N1CC2ON=C(Br)C2C1` (racemic), the Ratio in assay [2] was determined as 4.8 M⁻¹ s⁻¹. The inhibition entry is “tde” in assay [4] and “Dose-dependent effect” in assay [6].

`CC(C)(C)OC(=O)NCC1CC(Br)=NO1` (racemic): the inhibition result in [9] and in assay [5] was “Active” throughout. In addition, the Ratio in [2] came to 2.9 M⁻¹ s⁻¹. For the same compound, the inhibition entry in assay [6] is “Dose-dependent effect”.

For the compound `ClC1=NOC(c2ccccc2)C1` (racemic), the inhibition result is “tde” in assay [4] and “Dose-dependent effect” in [6]. The inhibition entry in assay [7] was “Active”.

As for `O=C(O)CC1CC(Br)=NO1` (racemic), in assay [2], the Ratio is 0.7 M⁻¹ s⁻¹. The inhibition result in assay [4] was “tde”; in [6], “Dose-dependent effect”.

For `Oc1ccc(C2CC(Br)=NO2)cc1` (racemic), the Ratio in [2] came to 3.1 M⁻¹ s⁻¹. Besides, the inhibition result was “tde” in assay [4] and “Dose-dependent effect” in assay [6].

These data come from ChEMBL document CHEMBL3352381, “Discovery of covalent inhibitors of glyceraldehyde-3-phosphate dehydrogenase, a target for the treatment of malaria” (J Med Chem, 2014).
